In ChEMBL document CHEMBL4261657, “Discovery of Clinical Candidate 2-(4-(2-((1 H-Benzo[ d]imidazol-2-yl)thio)ethyl)piperazin-1-yl)- N-(6-methyl-2,4-bis(methylthio)pyridin-3-yl)acetamide Hydrochloride [K-604], an Aqueous-Soluble Acyl-CoA:Cholesterol O-Acyltransferase-1 Inhibitor” (J Med Chem, 2018) one finds Activity, NOAEL and solubility data, which are given here for two compounds.

Data set [1] deals with Hamster. Kind of data set: Antiatherosclerotic activity in Bio F1B hamster model of diet-induced atherosclerosis assessed as reduction in total plasma cholesterol at 0.3 to 10 mg/kg/day added to chow pellets relative to control. To be noted: Cricetinae. It is filed as functional, organism-based. The method in brief:
(§1)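 Male Bio F1B hamsters (8 weeks old) were fed CE-2 chow with 0.3% cholesterol and 10% coconut oil for 10 weeks, with compound mixed into the chow (n=7 per dose; reference group n=6). Plasma TC was measured by enzymatic kit. Aorta was perfusion-fixed with 4% paraformaldehyde under pentobarbital anaesthesia, opened and stained with oil red O, and lipid area was measured by image analysis. Results are % of control ± SD, analysed by Dunnett's test.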

The test system of data set [2] is Hamster. Nature of the data set: Antiatherosclerotic activity in Bio F1B hamster model of diet-induced atherosclerosis assessed as reduction in CE to FC ratio in liver at 0.3 to 10 mg/kg/day added to chow pellets. It is filed as functional, organism-based. To be noted: Cricetinae.
The test system of data set [3] is Hamster. Kind of data set: Antiatherosclerotic activity in cholesterol fed F1B hamster model of diet-induced atherosclerosis assessed as reduction in lipid accumulation areas at 10 mg/kg. It is filed as functional, Cricetinae, Bio F1B. More on the design: scale not given: the % may be the effect or the level left.
A short description of data set [4]: Toxicity in rabbit. It counts as organism-based, Oryctolagus cuniculus. The following applies: in vivo. The method in brief: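 Preliminary adrenal toxicity test in male rabbits (four per group) given a single intravenous injection. Adrenal glands were examined 24 h after dosing for necrosis of zona fasciculata cells. The read-out was the number of animals affected per group. PD-132301-2 served as the positive control.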

Data set [5] concerns Hamster. Nature of the data set: Antiatherosclerotic activity in cholesterol fed F1B hamster model of diet-induced atherosclerosis assessed as reduction in lipid accumulation areas at 3 mg/kg. It is filed as functional, Cricetinae, Bio F1B. More on the design: scale not given: the % may be the effect or the level left.
In data set [6] the test system is Hamster. Nature of the data set: Antiatherosclerotic activity in Bio F1B hamster model of diet-induced atherosclerosis assessed as reduction in lipid accumulation areas in aortic arch at 0.3 to 10 mg/kg/day added to chow pellets by oil red O staining based assay relative to control. It is filed as functional, organism-based. The following applies: Cricetinae. Put shortly: as §1

The subject of data set [7] is Hamster. Nature of the data set: Antiatherosclerotic activity in Bio F1B hamster model of diet-induced atherosclerosis assessed as reduction in CE to FC ratio in intestine at 0.3 to 10 mg/kg/day added to chow pellets. It counts as functional, organism-based. To be noted: Cricetinae.
Data set [8] has as its system Hamster. Nature of the data set: Antiatherosclerotic activity in cholesterol fed F1B hamster model of diet-induced atherosclerosis assessed as reduction in lipid accumulation areas at 30 mg/kg. It is filed as functional, Cricetinae, Bio F1B. More on the design: scale not given: the % may be the effect or the level left.
Data set [9] has as its system Hamster. Kind of data set: Toxicity in Bio F1B hamster model of diet-induced atherosclerosis assessed as reduction in CE to FC ratio in adrenal gland at 0.3 to 10 mg/kg/day added to chow pellets. It counts as organism-based. The following applies: cricetinae, in vivo, po.
Data set [10] is described as follows: Solubility of the compound in 0.025N HCl. It counts as physicochemical.

Each structure is given as a SMILES string. Activity calls are given as the source filed them. The calls are words filed in the database; no cut-off is given here.

As to `CC(C)c1cc(C(C)C)c(CC(=O)NS(=O)(=O)Oc2c(C(C)C)cccc2C(C)C)c(C(C)C)c1` [AVASIMIBE], the result in the data set on Hamster [1], with Hamster [2], in the data set on Hamster [6] and with Hamster [7] was Active. The Activity in the data set on Hamster [3] is 86%; in the data set on Hamster [5], 68%; in the data set on Hamster [8], 93%; in the data set on Hamster [9], “Non-Toxic”. The same compound showed an NOAEL in [4] of 5 mg/kg.
On to `CN(C)c1ccc(NC(=O)N(Cc2cccc(CN(C(=O)Nc3ccc(N(C)C)cc3)C3CCCCCC3)c2)C2CCCCCC2)cc1.Cl.Cl`, for which, in data set [10], the concentration in solution (solubility) came to 10000 µg/mL.
